Results on five compounds are retold here after ChEMBL document CHEMBL1145087 (J Med Chem, 2003).

Where only a bound is given, the exact number is not on record here.

For assay [1], the target named is T1, Mineralocorticoid receptor (Homo sapiens, UniProt P08235).
T1 sequence (P08235 whole entry): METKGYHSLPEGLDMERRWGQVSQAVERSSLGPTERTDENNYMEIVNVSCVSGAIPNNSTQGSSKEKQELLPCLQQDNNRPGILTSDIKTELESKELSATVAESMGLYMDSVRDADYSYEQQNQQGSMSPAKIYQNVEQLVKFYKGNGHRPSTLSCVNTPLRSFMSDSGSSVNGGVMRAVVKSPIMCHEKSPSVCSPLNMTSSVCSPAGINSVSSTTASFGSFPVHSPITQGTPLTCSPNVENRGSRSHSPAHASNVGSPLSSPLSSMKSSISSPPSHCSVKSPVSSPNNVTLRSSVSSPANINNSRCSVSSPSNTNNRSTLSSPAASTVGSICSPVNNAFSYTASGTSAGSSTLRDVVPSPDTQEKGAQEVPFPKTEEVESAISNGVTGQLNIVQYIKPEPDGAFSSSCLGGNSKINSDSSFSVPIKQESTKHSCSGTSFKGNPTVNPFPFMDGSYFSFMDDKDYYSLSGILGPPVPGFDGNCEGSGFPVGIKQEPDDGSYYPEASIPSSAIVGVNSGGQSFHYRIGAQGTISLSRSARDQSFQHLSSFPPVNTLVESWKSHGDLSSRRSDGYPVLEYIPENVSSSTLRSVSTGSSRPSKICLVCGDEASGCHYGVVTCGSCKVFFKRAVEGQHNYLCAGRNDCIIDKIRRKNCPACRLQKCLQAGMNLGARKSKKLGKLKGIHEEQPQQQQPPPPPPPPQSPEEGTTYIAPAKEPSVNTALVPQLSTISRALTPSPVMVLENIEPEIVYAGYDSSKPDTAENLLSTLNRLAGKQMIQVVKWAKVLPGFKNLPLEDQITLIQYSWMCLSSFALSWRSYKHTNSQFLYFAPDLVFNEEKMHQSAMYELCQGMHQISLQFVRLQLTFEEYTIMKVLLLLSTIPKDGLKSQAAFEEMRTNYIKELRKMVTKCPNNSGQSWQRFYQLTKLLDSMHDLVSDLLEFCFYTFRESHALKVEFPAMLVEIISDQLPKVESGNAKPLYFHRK
Briefly: Inhibitory activity against human Mineralocorticoid receptor.

Another assay has as its target T2, Progesterone receptor (Homo sapiens, UniProt P06401).
T2 sequence (P06401 whole entry): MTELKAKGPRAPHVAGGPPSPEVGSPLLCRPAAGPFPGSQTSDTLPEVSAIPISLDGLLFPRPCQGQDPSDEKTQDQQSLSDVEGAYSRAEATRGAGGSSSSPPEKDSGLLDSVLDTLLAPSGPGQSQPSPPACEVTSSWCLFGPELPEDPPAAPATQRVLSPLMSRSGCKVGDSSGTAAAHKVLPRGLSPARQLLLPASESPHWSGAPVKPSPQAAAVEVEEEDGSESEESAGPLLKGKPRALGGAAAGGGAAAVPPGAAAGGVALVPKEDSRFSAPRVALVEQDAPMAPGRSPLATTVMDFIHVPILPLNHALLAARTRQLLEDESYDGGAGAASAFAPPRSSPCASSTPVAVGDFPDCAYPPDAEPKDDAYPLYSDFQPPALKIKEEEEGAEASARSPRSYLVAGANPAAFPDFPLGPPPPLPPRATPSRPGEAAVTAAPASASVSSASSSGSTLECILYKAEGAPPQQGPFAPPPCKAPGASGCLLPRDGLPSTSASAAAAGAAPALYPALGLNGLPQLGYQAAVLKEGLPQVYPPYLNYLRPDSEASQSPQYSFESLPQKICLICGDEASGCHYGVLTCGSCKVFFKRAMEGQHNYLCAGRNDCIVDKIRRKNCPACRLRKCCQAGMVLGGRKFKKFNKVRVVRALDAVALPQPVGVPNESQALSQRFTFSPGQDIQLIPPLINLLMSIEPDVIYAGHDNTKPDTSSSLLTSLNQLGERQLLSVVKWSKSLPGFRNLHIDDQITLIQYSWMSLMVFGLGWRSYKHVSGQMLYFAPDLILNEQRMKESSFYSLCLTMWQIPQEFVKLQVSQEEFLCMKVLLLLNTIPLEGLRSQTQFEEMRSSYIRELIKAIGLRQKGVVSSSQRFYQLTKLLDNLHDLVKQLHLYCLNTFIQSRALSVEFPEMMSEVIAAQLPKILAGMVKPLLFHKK
Kind of assay: Binding affinity towards human progesterone receptor A isoform using progesterone as radioligand.

Another assay has as its target Estrogen receptor (Homo sapiens, UniProt Q92731+P03372). Briefly: Antagonistic efficacy against human estrogen receptor. The format is functional. The method in brief: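 Cotransfection LUC reporter assay for hER. Antagonist efficacy is the % maximal inhibition of a standard agonist (estradiol is the reference agonist for hER) applied at its EC50.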
The next assay deals with T3, Glucocorticoid receptor (Homo sapiens, UniProt P04150).
T3 sequence (P04150 whole entry): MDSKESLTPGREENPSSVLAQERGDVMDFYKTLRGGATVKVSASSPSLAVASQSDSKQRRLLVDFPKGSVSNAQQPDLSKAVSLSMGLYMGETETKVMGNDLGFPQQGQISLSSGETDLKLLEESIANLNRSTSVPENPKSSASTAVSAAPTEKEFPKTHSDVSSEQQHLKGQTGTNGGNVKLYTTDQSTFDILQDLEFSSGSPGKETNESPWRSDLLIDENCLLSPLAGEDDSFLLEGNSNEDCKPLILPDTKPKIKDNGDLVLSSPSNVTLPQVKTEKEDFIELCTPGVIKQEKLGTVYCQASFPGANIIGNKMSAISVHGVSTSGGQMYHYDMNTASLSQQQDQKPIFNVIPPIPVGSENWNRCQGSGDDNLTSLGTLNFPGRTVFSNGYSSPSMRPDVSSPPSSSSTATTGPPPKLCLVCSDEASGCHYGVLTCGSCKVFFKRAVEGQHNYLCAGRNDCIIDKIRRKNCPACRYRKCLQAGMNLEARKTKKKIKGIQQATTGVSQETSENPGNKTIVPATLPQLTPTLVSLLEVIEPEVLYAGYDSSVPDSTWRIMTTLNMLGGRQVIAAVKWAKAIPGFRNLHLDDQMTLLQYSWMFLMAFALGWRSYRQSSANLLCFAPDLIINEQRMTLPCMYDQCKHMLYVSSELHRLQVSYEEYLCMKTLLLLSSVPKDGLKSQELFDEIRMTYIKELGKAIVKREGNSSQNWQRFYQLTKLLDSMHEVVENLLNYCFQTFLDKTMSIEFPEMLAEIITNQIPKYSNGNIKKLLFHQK
Briefly: Inhibition of Dexamethasone binding to human glucocorticoid receptor expressed in baculovirus […] cells.

For assay [2], the target named is T4, Mineralocorticoid receptor (Homo sapiens) (UniProt P08235).
T4 sequence (whole entry): T1 sequence (P08235 whole entry)
Kind of assay: Agonistic efficacy against human Mineralocorticoid receptor. The format is functional. The gist of the method: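 Cell-based cotransfection assay for hMR in 96-well format. Agonist activity is read as normalized LUC expression. Efficacy is expressed relative to the maximal LUC response to aldosterone.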

Compound `CC1=CC(C)(C)Nc2ccc3c(c21)/C(=C/c1ccccc1C)Oc1c(F)cccc1-3` came in with an IC50 in assay [1] of 1850 nM. In addition, the Ki came to 1.5 nM on Progesterone receptor and 232 nM at Glucocorticoid receptor. Also, the Efficacy was 41% at Estrogen receptor and 70% in assay [2].
On to `CC1=CC(C)(C)Nc2ccc3c(c21)/C(=C/c1ccccc1)Oc1c(F)cccc1-3`, for which the Ki was found to be 0.61 nM at Progesterone receptor and 321 nM at Glucocorticoid receptor. This compound gave an Efficacy in assay [2] of more than 20%.
In assay [1], `CC1=CC(C)(C)Nc2ccc3c(c21)/C(=C/c1ccsc1)Oc1ccc(F)cc1-3` had a concentration for half-maximal inhibition (IC50) of 1900 nM. For the same compound, the Ki stood at 1.3 nM on Progesterone receptor and 84 nM at Glucocorticoid receptor. Also, the Efficacy on Estrogen receptor amounted to 36%; in assay [2] it was 63%.
In turn, `CC1=CC(C)(C)Nc2ccc3c(c21)/C(=C/c1ccncc1C)Oc1ccc(F)cc1-3` came in with an IC50 in assay [1] of 363 nM. Further, the values for the Ki on Progesterone receptor and on Glucocorticoid receptor were 1.4 nM and 232 nM, respectively. The Efficacy on Estrogen receptor came out at 44%; in assay [2], 71%.
As to `CCc1ccccc1/C=C1\Oc2ccc(F)cc2-c2ccc3c(c21)C(C)=CC(C)(C)N3`, half-maximal inhibition in assay [1] (IC50) was put at 334 nM. The Ki on Progesterone receptor stood at 2.3 nM; on Glucocorticoid receptor it was 270 nM. This compound had an Efficacy in assay [2] of 50%.
